Here are results for 68 molecules from PubChem BioAssay AID1217 (Sanford-Burnham Center for Chemical Genomics, 2008).

One may read the inhibition as the relative decrease from the control value, in per cent.

Screen size: about 190,000 compounds; about 1,300 (0.68%) were called active. Many of the other results were omitted from the sample, so actives are more common in it than they were. A number with no mark means an inactive call.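 How the source made its calls: active means primary screen inhibition at 20 µM above a set limit (cut at about 50% in these data); inactive means the rest.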

This experiment relates to diaphorase (Clostridium kluyveri). The experiment in a line: diaphorase inhibitors and chemical oxidizers, primary screen, counter-screen for diaphorase-coupled primary assays, biochemical, uHTS, resorufin fluorescence (AID 1217).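 Further: plate controls were DMSO with full reaction for no effect and wells lacking NADH for full effect.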 To be noted: diaphorase resazurin-to-resorufin fluorescence, NADH, 16 min; at 20 µM; active compounds read high; bacterial (C. kluyveri) enzyme, not human. In outline: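 Test system: bacterial diaphorase enzyme (C. kluyveri); Quantity: 0.14 U/mL diaphorase, enzyme working solution; Times: reaction incubation of 16 min at room temperature; Measured by: fluorescence of resorufin formed from resazurin, Ex 544/Em 590 nm; Benchmarks: positive control minus NADH, DMSO neutral control.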
(In general: The purpose of a counterscreen is to sort out artefacts and off-target activity.)
For the molecule `Oc1c(C=Nc2cccc3nsnc23)ccc2ccccc12`, the inhibition was 62.8% (active).
As to `N#C/C(=C\C1=C(N2CCOCC2)C(=C\c2ccccc2)/CC1)C(=O)Nc1ccccc1F`, the inhibition is 28.4%.
Turning to `COc1ccc(OC)c(Nc2nc(-c3ccc(O)c(O)c3)cs2)c1`, the inhibition was 57.4% (active).
To `CCn1cc(C(=O)N2CCN(Cc3ccc4c(c3)OCO4)CC2)c2cc(OC)c(OC)cc2c1=O` belongs 10.4%; to `Cc1cc(C)nc(-n2nc(C)cc2NC(=O)c2ccc(F)cc2F)n1`, 3.4%; to `O=c1c(-c2ccccc2)coc2cc(O)ccc12`, -8.4%.
To `COc1ccc(OC)c(C(c2nnnn2C(C)(C)C)N2CCc3ccccc3C2)c1` (stereo not drawn) belongs 29.8%; to `Cc1ccc(NC(=O)c2sccc2C)cc1[N+](=O)[O-]`, 12.8%.
To `Cc1cc(C)c(C#N)c(SCc2[nH]nc3c2C(c2ccccc2)C(C#N)=C(N)O3)n1` (stereo not drawn) belongs 53% (active); to `Cc1nc2sc(C(=O)c3ccccc3)c(N)c2c2c1CCCC2`, 28.7%.
Consider `CCN1C(=O)c2cccc3c(N)ccc1c23`, for which the inhibition is 57.3% (active).
Regarding `CCn1cc(C(=O)NCC2COc3ccccc3O2)c2cc(OC)c(OC)cc2c1=O` (stereo not drawn), the inhibition is 7.1%.
To `COc1ccc(C[C@H]2CN3C(=NC[C@H]3C)N2CCNC(=O)CCC2CCCCC2)cc1` belongs 0.9%.
To `Cc1ccc2[nH]c(=O)c(CN3CCCCC3)c(-c3ccccc3)c2c1` belongs 68.3% (active); to `NC(=O)Cc1ccc2sc(-c3ccccc3)nc2c1`, 12.5%; to `CCOc1ccc(CN2CCN(Cc3ccc(C)o3)CC2CCO)cc1` (stereo not drawn), -6.4%.
With `Cc1ccc(NC(=O)c2sc3nc(N)c(C#N)cc3c2N)cc1`, the inhibition was 18.4%.
On to `Cc1c(Cl)cccc1NC(=O)CSc1ccc(-c2cccnc2)nn1`, for which the inhibition was -1.3%.
As to `CN(CCc1cn[nH]c1)C(=O)CC1C(=O)NCCN1Cc1cccc(Oc2ccccc2)c1` (stereo not drawn), the inhibition was 8.5%.
The result for `Cc1cc2c(cc1C)[n+](C)cn2CC(O)COCC1CC=CCC1` (stereo not drawn) reads 1.5%; that for `CC(Sc1nc2c([nH]c3ccccc32)c(=O)n1C)c1ccccc1` (stereo not drawn), 2.9%; that for `COc1cccc(/C=N/Nc2ncc(C(F)(F)F)cc2Cl)c1O`, 0%.
For the molecule `CCOC(=O)N1CCN(C(=O)Cc2ccc(-n3c(=S)[nH]c4ccccc4c3=O)cc2)CC1`, the inhibition was 51.3% (active).
To `CCCn1c(C)cc(C(=O)COC(=O)c2c(C)nn(-c3ccccc3)c2C)c1C` belongs 18.9%.
For the molecule `Cc1ccc(S(=O)(=O)N/N=C\c2cc3c(cc2[N+](=O)[O-])OCO3)cc1`, the inhibition is 37.8%.
The result for `COc1ccc(C(=O)N/N=c2\oc3ccccc3cc2C(N)=O)cc1` reads 75.5% (active).
The result for `CN(C(=O)CSc1nnc(Nc2ccccc2)s1)C1CCS(=O)(=O)C1` (stereo not drawn) reads 15%; that for `COc1ccc(CNC(=O)CN(Cc2ccc(Cl)cc2)S(C)(=O)=O)cc1`, 12.3%.
In the case of `O=C(Cc1cccs1)Nc1nnc(SCc2ccc(F)cc2)s1`, the inhibition is 11.1%.
To `C/C(=N\Nc1ccc([N+](=O)[O-])cc1)c1ccc(-n2nncc2C(C)(C)C)cc1` belongs 5%.
To `CCc1ccc(C2C(C#N)=C(N)Oc3n[nH]c(CC(=O)OC)c32)cc1` (stereo not drawn) belongs 4%; to `CCCCN(C)C(=O)c1ccc2c(c1)N(CC)C(=O)c1ccccc1S2(=O)=O`, 4.6%; to `C=CCOc1cccc(CNn2cn[nH]c2=S)c1`, 14%.
`CN(C(=O)c1c(Cl)cnn1C)C12CC3CC(CC(C3)C1)C2`: the inhibition was 3.9%.
The result for `O=C(Oc1cccc(NC2=NS(=O)(=O)c3ccccc32)c1)c1ccncc1` reads 50.9% (active); that for `COc1ccc(-c2csc(Nc3ccc(O)cc3)n2)cc1`, -2.2%; that for `COc1ccc(S(=O)(=O)Nc2ccc(O)c(Sc3nc4ccccc4s3)c2)cc1`, 24.7%.
To `O=C(CSc1nc2ccccc2[nH]1)Nc1nc(-c2ccccc2)c(-c2ccccc2)o1` belongs 12.3%.
The result for `CCc1ccc(N(CC(=O)Nc2sc3c(c2C(=O)OC)CCCC3)S(C)(=O)=O)cc1` reads 28.6%; that for `CN(C)CCN=c1cc(-c2ccccc2)oc2ccc(Cl)cc12`, -1.4%; that for `CCC(C)(C)N=C(NC#N)Nc1cccnc1`, 59.6% (active).
Turning to `COCCCNC(=S)NC(=O)c1ccc([N+](=O)[O-])cc1`, the inhibition was 9.4%.
With `N#CC1(NC(=O)COc2ccc3oc4ccccc4c3c2)CCCCC1`, the inhibition was -0.7%.
To `COc1cccc(C(=O)Oc2cc(C)[nH]c(=O)c2[N+](=O)[O-])c1` belongs 15.4%; to `CN1CCN(CC(=O)Nc2cccc([N+](=O)[O-])c2)CC1`, 12%; to `CC(=O)Nc1ccc(NC(=O)c2sc3nc4c(c(-c5ccc(C)cc5)c3c2N)CCC4)cc1`, 51.1% (active).
The result for `CCCCCC(=O)Nc1ccc(C(=O)N/N=C/c2ccc([N+](=O)[O-])cc2)cc1` reads 4.9%; that for `CCCc1[nH]nc2c1C(c1c(C)nn(-c3ccccc3)c1Cl)C(C#N)=C(N)O2` (stereo not drawn), 26.8%; that for `C/C(=C\c1ccco1)C1Nc2cccc3cccc(c23)N1`, 69.5% (active).
To `CC(=O)c1c(O)cc2n(c1=O)-c1ccc(Cl)cc1C2(C)C` belongs 18.3%.
In the case of `O=C(/C=C/c1ccc(F)cc1)NCCNC(=O)/C=C/c1ccc(F)cc1`, the inhibition is 3.6%.
The result for `C/C(O)=C\c1nc(=O)c2c(C)cc(C)nc2n1-c1ccccc1` reads 13.4%; that for `Cc1cc(C)c2c(n1)sc1c(=O)n(-c3ccccc3)c(=O)[nH]c12`, 59.3% (active); that for `Cc1ccc2[nH]c(=O)c(CC=C(Cl)Cl)c(C)c2c1`, 7.7%.
The result for `O=C(Cn1nnc(-c2ccccc2)n1)NCc1ccc2c(c1)OCO2` reads -5.8%; that for `c1coc(-c2nc3nc4ccccc4n3nc2-c2ccco2)c1`, 57.8% (active); that for `Cc1cc(C)c2c(-n3cccc3)c(NC(=O)OCc3ccccc3)sc2n1`, 18.4%.
The result for `CCOC(=O)C1CCN(C(=O)C2(NC(=O)Nc3cccc(F)c3)CCCCC2)CC1` reads -16.4%; that for `COc1cccc(-n2c(=S)[nH]c3c(oc4ccccc43)c2=O)c1`, 71.4% (active).
Take `CCN(CC)c1ccc2oc(=O)c(C)nc2c1`: the inhibition is 62.3% (active).
To `O=C(C(Cl)Cl)N1CCN(c2ccccn2)CC1` belongs 3%; to `N/C(=N\OC(=O)Cc1ccccc1[N+](=O)[O-])c1ccc(Br)cc1`, 23.2%; to `O=C(CN1C(=O)c2cccc3cccc1c23)Nc1ccccc1`, -6.4%.
Take `CC(=O)Nc1ccc(S(=O)(=O)N(CCc2ccccc2)CC(=O)N/N=C/c2ccc(C(=O)O)cc2)cc1`: the inhibition was 0.3%.
To `S=C(Nc1ccc2c(c1)OCO2)N1CCCC1` belongs 3.4%; to `CCSC1=NCCN1S(=O)(=O)c1ccc(F)cc1`, -9.8%.
Take `COc1ccc(CS(=O)/C(Cl)=C(/Cl)C(=O)Nc2ccc(OC)nc2)cc1` (stereo not drawn): the inhibition is 1%.
The result for `Oc1ccccc1/C=N/n1c(-c2cccs2)n[nH]c1=S` reads 35.3%.
